# According to ChEMBL document CHEMBL1131448 (J Med Chem, 1998):
# How the values were obtained:
# [1] = system: DNA topoisomerase 1 (Bos taurus); assay: Effect on Topo-I-mediated relaxation of supercoiled pUC19 plasmid DNA in calf thymus at 100 uM
# [2] = system: K562; assay: Antiproliferative activity measured against K562adr leukemia cells.; assay type: functional, cell-based; details: Homo sapiens
# In short: (§1)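 Cells seeded 24 h before treatment (3000/well A427, MCF7mdr, K562adr; 1500/well PC-3) in DMEM with 10% heat-inactivated FCS, penicillin/streptomycin, 2 mM glutamine. Drug from DMSO (0.1% final) at 5 × 10^-13 to 1 × 10^-6 M final, 72 h exposure. Viability by WST-1 formazan colorimetry. Two experiments, eight determinations per concentration. IC50 by linear regression on linear part of sigmoid.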
# [3] = system: A-427; assay: Antiproliferative activity measured against A427 human lung carcinoma; assay type: functional, cell-based
# In short: as §1
# [4] = system: PC-3; assay: Antiproliferative activity measured against PC-3 human prostate adenocarcinoma; assay type: functional, cell-based; details: PC-3, Prostate gland
# In short: as §1
# [5] = system: MCF7; assay: Antiproliferative activity measured against MCF-7-mdr cells.; assay type: functional, cell-based; details: Homo sapiens
# In short: as §1
# [6] = system: HT-29; assay: Antitumor activity was measured on HT-29 xenografts after 1.25 mg/kg ip dose.; assay type: functional, Homo sapiens; details: route intraperitoneal
# In short: (§2)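 Female NCr nu/nu athymic mice, 4-6 weeks old, given sc HT-29 cells (5 × 10^6/animal, left dorsum). Randomised at day 10 at about 175 mm³ mean tumour (5/treated group, 10 controls). Drug in DMSO (3%)/Tween 20 (2%)/0.9% NaCl given ip daily, 4 days on/3 off, ×3 (12 injections). Caliper volume (w²l)/2 three times weekly with body weight. T-C delay in days to reach 250% of starting volume.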
# [7] = system: HT-29; assay: Antitumor activity was measured on HT-29 xenografts after 0.32 mg/kg ip dose.; assay type: functional, Homo sapiens; details: route intraperitoneal
# In short: as §2
# [8] = system: HT-29; assay: Antitumor activity was measured on HT-29 xenografts after 2.5 mg/kg ip dose; td =' toxic dose'; assay type: functional, organism-based; set-up: dose 2.5 mg/kg; details: Homo sapiens
# In short: as §2
# [9] = system: HT-29; assay: Antitumor activity was measured on HT-29 xenografts after 0.625 mg/kg ip dose.; assay type: functional, Homo sapiens; details: route intraperitoneal
# In short: as §2
# [10] = system: HT-29; assay: Antitumor activity was measured on HT-29 xenografts after 0.16 mg/kg ip dose.; assay type: functional, Homo sapiens; details: route intraperitoneal
# In short: as §2
# [11] = system: HT-29; assay: Antitumor activity was measured on HT-29 xenografts after 0.625 mg/kg ip dose; toxic dose; assay type: functional, organism-based; set-up: dose 0.625 mg/kg; details: Homo sapiens
# In short: as §2
# [12] = system: HT-29; assay: Antitumor activity was measured on HT-29 xenografts after 1.25 mg/kg ip dose; td = ' toxic dose'; assay type: functional, organism-based; set-up: dose 1.25 mg/kg; details: Homo sapiens
# In short: as §2
# [13] = system: HT-29; assay: Antitumor activity was measured on HT-29 xenografts after 0.625 mg/kg ip dose; td = 'toxic dose'; assay type: functional, organism-based; set-up: dose 0.625 mg/kg; details: Homo sapiens
# In short: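 Female NCr nu/nu athymic mice, 4-6 weeks old, bearing sc HT-29 tumours (5 × 10⁶ cells, left dorsal surface). Dosing began at about 175 mm³ (day 10), 5 mice per group and 10 controls. Drug given ip in DMSO (3%)/Tween 20 (2%)/0.9% NaCl, daily 4 days on/3 off, three cycles. Calipers three times weekly; T-C growth delay in days to reach 250% of starting volume.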
Compound,Relaxed DNA [1],IC50 [2],IC50 [3],IC50 [4],IC50 [5],further results
CC[C@@]1(O)CC(=O)OCc2c1cc1n(c2=O)Cc2cc3ccccc3nc2-1,45%,–,–,–,–,–
CCC1(O)CC(=O)OCc2c1cc1n(c2=O)Cc2cc3cc(F)ccc3nc2-1 (stereo unspecified),47%,63 nM,7.7 nM,0.58 nM,–,–
CCC1(O)CC(=O)OCc2c1cc1n(c2=O)Cc2cc3cc(C)c(Cl)cc3nc2-1 (stereo unspecified),59%,2.9 nM,0.031 nM,3.6 nM,–,–
COc1cccc2c1C(=O)c1c(O)c3c(c(O)c1C2=O)C[C@@](O)(C(=O)CO)C[C@@H]3O[C@H]1C[C@H](N)[C@H](O)[C@H](C)O1 [DOXORUBICIN],–,15000 nM,–,390 nM,–,–
CCC1(O)CC(=O)OCc2c1cc1n(c2=O)Cc2cc3cc(F)c(Cl)cc3nc2-1 (stereo unspecified),61%,20 nM,0.023 nM,12 nM,1.7 nM,Tumor growth delay [6]: 7 days; Tumor growth delay [7]: 1 days; Tumor growth delay [8]: Toxic dose; Tumor growth delay [9]: 2 days
CCC1(O)CC(=O)OCc2c1cc1n(c2=O)Cc2cc3cc(C)c(F)cc3nc2-1 (stereo unspecified),18%,14 nM,0.00081 nM,< 0.001 nM,0.01 nM,Tumor growth delay [10]: 4 days; Tumor growth delay [11]: Toxic; Tumor growth delay [7]: 7 days
CC[C@]1(O)CC(=O)OCc2c1cc1n(c2=O)Cc2cc3ccccc3nc2-1,100%,–,–,–,–,–
CCc1c2c(nc3ccccc13)-c1cc3c(c(=O)n1C2)COC(=O)CC3(O)CC (stereo unspecified),34%,33 nM,–,28 nM,21 nM,–
CC[C@@]1(O)C(=O)OCc2c1cc1n(c2=O)Cc2cc3ccccc3nc2-1 [CAMPTOTHECIN],–,57 nM,24 nM,57 nM,3.1 nM,Tumor growth delay [9]: 4 days; Tumor growth delay [12]: Toxic
CCC1(O)CC(=O)OCc2c1cc1n(c2=O)Cc2cc3cc(OC)c(F)cc3nc2-1 (stereo unspecified),26%,18 nM,0.0083 nM,< 0.001 nM,2.2 nM,Tumor growth delay [10]: 4 days; Tumor growth delay [11]: Toxic; Tumor growth delay [7]: 12 days
CCC1(O)CC(=O)OCc2c1cc1n(c2=O)Cc2cc3cc(F)c(F)cc3nc2-1 (stereo unspecified),56%,66 nM,0.1 nM,0.001 nM,–,Tumor growth delay [10]: 8 days; Tumor growth delay [7]: 25 days; Tumor growth delay [13]: Toxic dose
COc1cc([C@@H]2c3cc4c(cc3[C@@H](O[C@@H]3O[C@@H]5CO[C@@H](C)O[C@H]5[C@H](O)[C@H]3O)[C@H]3COC(=O)[C@H]23)OCO4)cc(OC)c1O [ETOPOSIDE],–,–,–,2300 nM,67000 nM,–
CC[C@@]1(O)C(=O)OCc2c1cc1n(c2=O)Cc2cc3c(CN(C)C)c(O)ccc3nc2-1 [TOPOTECAN],–,1100 nM,49 nM,160 nM,420 nM,–
CCC1(O)CC(=O)OCc2c1cc1n(c2=O)Cc2cc3cc4c(cc3nc2-1)OCCO4 (stereo unspecified),50%,–,–,–,–,–
CCC1(O)CC(=O)OCc2c1cc1n(c2=O)Cc2cc3cc4c(cc3nc2-1)OCO4 (stereo unspecified),58%,37 nM,0.62 nM,< 0.001 nM,0.55 nM,–
CCC1(O)CC(=O)OCc2c1cc1n(c2=O)Cc2cc3ccccc3nc2-1 (stereo unspecified),60%,47 nM,12 nM,60 nM,21 nM,–
CCC1(O)CC(=O)OCc2c1cc1n(c2=O)Cc2cc3cc(Cl)ccc3nc2-1 (stereo unspecified),57%,2.6 nM,0.36 nM,18 nM,1.3 nM,–
